Data set [1] concerns Influenza A virus. The experiment in a line: Antiviral activity against Influenza A virus A/PR/8/34 infected in BALB/C mouse model assessed as increase in survival at 10 mg/kg, po administered twice daily for 10 days from 48 hrs post-infection and measured for 21 days. Format: functional, organism-based. The conditions noted are these: time 21.0 day. The method, boiled down:
(§1)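 Male BALB/c mice, 8 per group, inoculated intranasally with mouse-adapted A/PR/8/34 at 5e3 TCID50/mouse. Oral dosing twice daily for 10 days, starting 48 h after infection, at 10, 30 or 60 mg/kg. Survival and body weight were tracked against untreated controls.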

Data set [2] has as its system Influenza A virus. The experiment in a line: Antiviral activity against Influenza A virus A/PR/8/34 infected in MDCK cells assessed as reduction in viral RNA level incubated for 20 hrs by bDNA hybridization method. Format: functional. As to conditions: A/PR/8/34, MDCK. The procedure, abridged:
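Branched-DNA read-out of viral RNA in infected cells. EC90 is the compound concentration at which viral RNA equals 10% of that in control wells.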

The target in data set [3] is Polymerase basic protein 2 (Influenza A virus (strain A/Puerto Rico/8/1934 H1N1), UniProt P03428). Nature of the data set: Binding affinity to full length Influenza A virus PB2 cap-binding domain assessed as dissociation constant incubated for 60 mins by fluorescence polarization assay. The procedure, abridged:
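Fluorescence polarization competition binding assay against the cap-binding domain of the PB2 subunit, giving Kd.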
(In general: Polarisation of emitted light reports the rotation of a fluorescent probe.)

Data set [4] in a line: AUC in mouse at 30 mg/kg, po. Format: ADME, organism-based. The arrangement: dose 30 mg/kg, route po. As to conditions: in vivo.
Data set [5] is described as follows: Stability in rat S9 fraction assessed as compound remaining at 1 uM. As to conditions: read-out: Stability. The data set is classed as ADME, subcellular.
The nature of data set [6]: Stability in human S9 fraction assessed as compound remaining at 1 uM. As to conditions: read-out: Stability. The data set is classed as ADME, subcellular.
Data set [7] is described as follows: Cmax in mouse at 30 mg/kg, po. Format: ADME, organism-based. The arrangement: dose 30 mg/kg, route po. The conditions noted are these: in vivo.
For data set [8], the system named is Influenza A virus. The experiment in a line: Antiviral activity against Influenza A virus A/PR/8/34 infected in BALB/C mouse model assessed as increase in survival at 10 to 60 mg/kg, po administered twice daily for 10 days from 48 hrs post-infection and measured for 21 days. The data set is classed as functional, organism-based. As to conditions: dose 10-60 mg/kg, time 21.0 day. The method, boiled down: as §1

The nature of data set [9]: Half-life in rat at 1 mg/kg, iv. The data set is classed as ADME, organism-based. As to conditions: in vivo.
In data set [10] the test system is Influenza A virus. The experiment in a line: Antiviral activity against oseltamivir sensitive Influenza A virus A/Henan/Jinshui/147/2007 (H3N2) infected in MDCK cells incubated for 72 hrs by cell protection assay. The data set is classed as functional, organism-based. The method, boiled down: (§2)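 MDCK cells incubated with test compound and influenza A virus for 72 h. EC50 is the concentration giving 50% cell protection, reported as the mean of N=3. Oseltamivir resistant or sensitive status was assigned by externally validated phenotypic or genetic analysis.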

The nature of data set [11]: Clearance in rat at 1 mg/kg, iv. As to conditions: in vivo. The data set is classed as ADME, organism-based.
Data set [12] concerns Influenza A virus. Nature of the data set: Antiviral activity against oseltamivir sensitive Influenza A virus A/California/07/2009 (H1N1) infected in MDCK cells incubated for 72 hrs by cell protection assay. The data set is classed as functional, organism-based. The method, boiled down: as §2
In data set [13] the test system is Influenza A virus. The experiment in a line: Antiviral activity against oseltamivir sensitive Influenza A virus A/Vietnam/1203/2004 (H5N1) infected in MDCK cells incubated for 72 hrs by cell protection assay. The data set is classed as functional, organism-based.
The nature of data set [14]: AUC in rat at 3 mg/kg, po. Format: ADME, organism-based. As to conditions: in vivo. The arrangement: dose 3 mg/kg, route po.
Data set [15] has as its system Influenza A virus. The experiment in a line: Antiviral activity against oseltamivir sensitive Influenza A virus A/[…]/8/34 (H1N1) infected in MDCK cells incubated for 72 hrs by cell protection assay. Format: functional, organism-based. The procedure, abridged:
as §2

Data set [16] in a line: Toxicity in BALB/C mouse model of influenza infected with Influenza A virus A/PR/8/34 assessed as body weight loss administered orally twice daily for 10 days from 48 hrs post-infection and measured for 21 days. As to conditions: in vivo, po, 504 h, dose 10-60 mg/kg, time 21 day. The method, boiled down: as §1
Data set [17] has as its system Influenza A virus. The experiment in a line: Antiviral activity against oseltamivir sensitive Influenza A virus A/Georgia/17/2006 (H1N1) infected in MDCK cells incubated for 72 hrs by cell protection assay. The data set is classed as functional, organism-based. The procedure, abridged: as §2

Here are results for 14 compounds from ChEMBL document CHEMBL5260803, “Discovery of Novel, Orally Bioavailable β-Amino Acid Azaindole Inhibitors of Influenza PB2” (ACS Med Chem Lett, 2017).

Active and inactive are the calls of the source. The rule behind the calls is not given here.

Chain of Polymerase basic protein 2 (P03428 whole entry, the tested form may be a part): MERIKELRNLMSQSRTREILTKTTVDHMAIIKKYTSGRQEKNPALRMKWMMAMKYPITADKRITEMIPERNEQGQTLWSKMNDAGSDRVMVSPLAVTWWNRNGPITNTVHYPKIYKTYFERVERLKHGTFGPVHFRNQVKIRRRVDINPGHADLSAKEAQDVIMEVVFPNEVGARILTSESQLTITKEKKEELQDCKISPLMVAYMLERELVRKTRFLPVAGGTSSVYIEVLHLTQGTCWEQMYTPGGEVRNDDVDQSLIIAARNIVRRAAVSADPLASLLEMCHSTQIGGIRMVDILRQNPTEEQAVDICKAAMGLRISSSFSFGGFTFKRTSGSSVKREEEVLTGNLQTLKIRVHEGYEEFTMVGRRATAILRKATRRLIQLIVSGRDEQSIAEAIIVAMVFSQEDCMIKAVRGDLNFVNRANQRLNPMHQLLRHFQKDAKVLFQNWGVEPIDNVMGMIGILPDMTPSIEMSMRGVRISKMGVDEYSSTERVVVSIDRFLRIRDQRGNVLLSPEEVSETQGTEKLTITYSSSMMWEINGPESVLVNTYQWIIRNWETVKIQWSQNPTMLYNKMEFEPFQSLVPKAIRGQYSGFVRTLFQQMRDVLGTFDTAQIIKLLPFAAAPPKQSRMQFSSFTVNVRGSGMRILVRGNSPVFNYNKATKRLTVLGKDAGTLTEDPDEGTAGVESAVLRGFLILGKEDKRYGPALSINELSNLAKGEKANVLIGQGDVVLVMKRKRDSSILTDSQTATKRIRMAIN

On to `CCOC(=O)C1=C[C@@H](OC(CC)CC)[C@H](NC(C)=O)[C@@H](N)C1`, for which the outcome with Influenza A virus [1] was inactive.
What is called EC90 is the point of the concentration-response curve where the effect stands at 90%. In general, Kd refers to the constant that tells how readily two partners part at equilibrium. On to `CC(C)(C)[C@@H](CC(=O)O)Nc1nc(-c2c[nH]c3ncc(Cl)cc23)ncc1F`, for which, in the data set with Influenza A virus [2], the 90% effect concentration (EC90) amounted to 23 nM. The equilibrium dissociation constant (Kd) in data set [3] was less than 3 nM.
For the compound `O=C(O)C[C@@H](Nc1nc(-c2c[nH]c3ncc(F)cc23)ncc1F)C1CCC1`, in the data set with Influenza A virus [2], the EC90 turned out to be 780 nM.
With `CCC(C)(C)[C@@H](CC(=O)O)Nc1nc(-c2c[nH]c3ncc(F)cc23)ncc1F`, in the data set on Influenza A virus [2], the concentration for an effect of 90% (EC90) is 60 nM. For the same compound, in [3], the Kd was less than 3 nM.
The like results for `CC1(C(CC(=O)O)Nc2nc(-c3c[nH]c4ncc(F)cc34)ncc2F)CCCCC1` (racemic) were, in that order, 120 nM and less than 3 nM.
For `CC(C)(C(CC(=O)O)Nc1nc(-c2c[nH]c3ncc(F)cc23)ncc1F)C(F)(F)F` (racemic), the EC90 in the data set on Influenza A virus [2] turned out to be 520 nM.
What is called AUC is concentration integrated over time. A lower AUC goes with less exposure. In general, Cmax refers to the peak of the concentration-time curve. In data set [4], `C[C@](CC(=O)O)(Nc1nc(-c2c[nH]c3ncc(F)cc23)ncc1F)C1CCC1` had an AUC of 6700 ng·h/mL. Moreover, the remaining at 1 µM in data set [5] is 100%; in data set [6] it was 94%. Further, in the data set with Influenza A virus [2], the EC90 is 10 nM. For the same compound, in data set [3], the equilibrium dissociation constant (Kd) was less than 3 nM. The compound also registered a Cmax in data set [7] of 7400 ng/mL. In addition, in the data set with Influenza A virus [8], the result was Active.
By half-life is commonly meant how long it takes for the measured level to halve. Broadly, the EC50 is the concentration giving half of the maximal effect. A high value points to lower potency in that assay. A word on the clearance: it is the volume of plasma or blood freed of the substance per unit of time. As for `CC(C)(C)[C@@H](CC(=O)O)Nc1nc(-c2c[nH]c3ncc(F)cc23)ncc1F`, the area under the curve (AUC) in data set [4] is 7200 ng·h/mL; in [14], 3300 ng·h/mL. Also, in [9], the half-life was 9.9 h. The 50% effective concentration (EC50) amounted to 19 nM in the data set on Influenza A virus [10]; 4 nM with Influenza A virus [12]; 4 nM in the data set with Influenza A virus [13]; 14 nM in the data set on Influenza A virus [15]; 9 nM in the data set on Influenza A virus [17]. The clearance in data set [11] worked out at 8 mL/min/kg. Also, in the data set with Influenza A virus [2], the EC90 was 30 nM. The equilibrium dissociation constant (Kd) in data set [3] came to 3 nM. The compound also had a maximum concentration (Cmax) in data set [7] of 11800 ng/mL. In data set [16], the Activity result is “Non-Toxic”. Moreover, the result in the data set with Influenza A virus [8] was Active.
`CCC(CC)C(CC(=O)O)Nc1nc(-c2c[nH]c3ncc(F)cc23)ncc1F` (racemic): the EC90 in the data set with Influenza A virus [2] was determined as 340 nM.
On the same count and under the same terms, next, `CC(C)[C@@H](CC(=O)O)Nc1nc(-c2c[nH]c3ncc(F)cc23)ncc1F`: 590 nM.
Turning to `CC(C)(C)[C@H](CC(=O)O)Nc1nc(-c2c[nH]c3ncc(Cl)cc23)ncc1F`, in the data set on Influenza A virus [2], the 90% effect concentration (EC90) was more than 3300 nM. In addition, the Kd in data set [3] came to 200 nM.
For `CC(C)(C)[C@H](CC(=O)O)Nc1nc(-c2c[nH]c3ncc(F)cc23)ncc1F`, in the data set on Influenza A virus [2], the concentration for an effect of 90% (EC90) is more than 6650 nM. Besides, in data set [3], the Kd stood at 150 nM.
The like results for `CC1([C@@H](CC(=O)O)Nc2nc(-c3c[nH]c4ncc(F)cc34)ncc2F)CCCC1` were, in that order, 20 nM and less than 3 nM.
`CC1([C@@H](CC(=O)O)Nc2nc(-c3c[nH]c4ncc(F)cc34)ncc2F)CC1`: the EC90 in the data set with Influenza A virus [2] is 670 nM.
